This passage reports inhibition and Flu intensity results from ChEMBL document CHEMBL4665743, “Labdane-Type Diterpenes from the Aerial Parts of Rydingia persica: Their Absolute Configurations and Protective Effects on LPS-Induced Inflammation in Keratinocytes” (2020).

Common to all, as to format: functional
The test system of assay [1] is HaCaT. The experiment in a line: Anti-inflammatory activity in human HaCaT cells assessed as inhibition of LPS-induced IL-6 production at 12.5 uM after 24 hrs by ELISA relative to LPS alone. The essentials: (§1)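 HaCaT keratinocytes (DMEM, 4 g/L glucose, 10% FBS, 1% pen-strep) seeded 5 × 10^3 cells/well and allowed to adhere 24 h. Compounds added for 1 h alone, then with E. coli LPS (5 μg/mL) for 24 h. IL-6 or TNF-α measured in supernatants by ELISA (pg/mL) and expressed as % inhibition vs LPS alone. Indomethacin 10 μM served as reference. Mean ± SEM, n = 3.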
In general terms: In an ELISA, binding on a coated surface is turned into a signal by an enzyme label.

Assay [2] deals with HaCaT. The experiment in a line: Anti-inflammatory activity in human HaCaT cells assessed as inhibition of LPS-induced nitrotyrosine production at 25 uM after 24 hrs by FACS analysis relative to LPS alone. The essentials:
(§2)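 Cells were HaCaT seeded at 5 × 10^3 cells/well and pretreated with compound 1 h, then exposed to LPS (5 μg/mL) for 24 h. They were collected, PBS-washed, fixed 20 min and permeabilized 30 min, then stained 1 h with anti-nitrotyrosine antibody plus fluorescent secondary. Fluorescence was read by flow cytometry and expressed as % inhibition vs LPS alone. Mean ± SEM, n = 3.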
On the technique in general: In flow cytometry, cells or beads pass a laser one at a time.

In assay [3] the test system is HaCaT. The experiment in a line: Anti-inflammatory activity in human HaCaT cells assessed as inhibition of LPS-induced IL-6 production at 50 uM after 24 hrs by ELISA relative to LPS alone. The essentials: as §1
The subject of assay [4] is HaCaT. Briefly: Anti-inflammatory activity in human HaCaT cells assessed as inhibition of LPS-induced occluding expression at 12.5 uM after 24 hrs by FACS analysis (rvb = 30.17 +/- 5.98).
In assay [5] the test system is HaCaT. Briefly: Anti-inflammatory activity in human HaCaT cells assessed as inhibition of LPS-induced TNF-alpha production at 25 uM after 24 hrs by ELISA relative to LPS alone. The essentials: as §1
The test system of assay [6] is HaCaT. Briefly: Anti-inflammatory activity in human HaCaT cells assessed as inhibition of LPS-induced occluding expression at 50 uM after 24 hrs by FACS analysis (rvb = 30.17 +/- 5.98).
Assay [7] relates to HaCaT. Briefly: Anti-inflammatory activity in human HaCaT cells assessed as inhibition of LPS-induced claudin-1 expression at 25 uM after 24 hrs by FACS analysis (rvb = 31.19 +/- 0.77).
Assay [8] deals with HaCaT. The experiment in a line: Anti-inflammatory activity in human HaCaT cells assessed as inhibition of LPS-induced TNF-alpha production at 12.5 uM after 24 hrs by ELISA relative to LPS alone. The procedure, abridged:
as §1

The test system of assay [9] is HaCaT. Briefly: Anti-inflammatory activity in human HaCaT cells assessed as inhibition of LPS-induced TNF-alpha production at 50 uM after 24 hrs by ELISA relative to LPS alone. The procedure, abridged:
as §1

Assay [10] relates to HaCaT. Briefly: Anti-inflammatory activity in human HaCaT cells assessed as inhibition of LPS-induced IL-6 production at 25 uM after 24 hrs by ELISA relative to LPS alone. The essentials: as §1
Assay [11] relates to HaCaT. Briefly: Anti-inflammatory activity in human HaCaT cells assessed as inhibition of LPS-induced nitrotyrosine production at 50 uM after 24 hrs by FACS analysis relative to LPS alone. The essentials: as §2
Assay [12] concerns HaCaT. The experiment in a line: Anti-inflammatory activity in human HaCaT cells assessed as inhibition of LPS-induced nitrotyrosine production at 12.5 uM after 24 hrs by FACS analysis relative to LPS alone. The essentials:
as §2

Assay [13] relates to HaCaT. Briefly: Anti-inflammatory activity in human HaCaT cells assessed as inhibition of LPS-induced claudin-1 expression at 50 uM after 24 hrs by FACS analysis (rvb = 31.19 +/- 0.77).
Assay [14] concerns HaCaT. Briefly: Anti-inflammatory activity in human HaCaT cells assessed as inhibition of LPS-induced claudin-1 expression at 12.5 uM after 24 hrs by FACS analysis (rvb = 31.19 +/- 0.77).
Assay [15] deals with HaCaT. The experiment in a line: Anti-inflammatory activity in human HaCaT cells assessed as inhibition of LPS-induced occluding expression at 25 uM after 24 hrs by FACS analysis (rvb = 30.17 +/- 5.98).
Assay [16] concerns HaCaT. Briefly: Anti-inflammatory activity in human HaCaT cells assessed as inhibition of LPS-induced IL-6 production at 10 uM after 24 hrs by ELISA relative to LPS alone. The essentials:
as §1

Assay [17] has as its system HaCaT. The experiment in a line: Anti-inflammatory activity in human HaCaT cells assessed as inhibition of LPS-induced TNF-alpha production at 10 uM after 24 hrs by ELISA relative to LPS alone. The essentials:
as §1

As for `CO[C@H]1C[C@]2(CC[C@@]3(O2)[C@H](C)C(=O)[C@@H](O)[C@H]2C(C)(C)[C@H](O)CC[C@@]23C)CO1`, the results for the inhibition at 12.5 µM with HaCaT [1], with HaCaT [8] and in the assay on HaCaT [12] were 38.5%, 44% and 0%, respectively. Besides, the inhibition (as a rule, the share of the control response that was lost under treatment) at 25 µM in the assay with HaCaT [2] came out at 15%; in the assay with HaCaT [5], 55%; with HaCaT [10], 68.5%. Further, the inhibition at 50 µM in the assay on HaCaT [3] turned out to be 78%; in the assay with HaCaT [9], 65%; in the assay with HaCaT [11], 38%. Further, the Flu intensity is 18.89 with HaCaT [4]; 35.8 in the assay on HaCaT [6]; 22.27 in the assay with HaCaT [7]; 31.45 in the assay on HaCaT [13]; 14.39 with HaCaT [14]; 23.48 in the assay on HaCaT [15].
Consider `COc1ccc2c(c1)c(CC(=O)O)c(C)n2C(=O)c1ccc(Cl)cc1` [INDOMETHACIN], for which the results for the inhibition at 10 µM in the assay on HaCaT [16] and with HaCaT [17] were 88.5% and 77%, respectively.
